Source: ChEMBL document CHEMBL1132449, “Pyrroloquinoxaline derivatives as high-affinity and selective 5-HT(3) receptor agonists: synthesis, further structure-activity relationships, and biological studies” (J Med Chem, 1999)

Tests used:
[1] = target: T1, 5-hydroxytryptamine receptor 1A (Rattus norvegicus, UniProt P19327); assay: The compound was tested for the binding affinity against 5-hydroxytryptamine 1A receptor using [3H]8-OH-DPAT as radioligand.
T1 sequence (P19327 whole entry): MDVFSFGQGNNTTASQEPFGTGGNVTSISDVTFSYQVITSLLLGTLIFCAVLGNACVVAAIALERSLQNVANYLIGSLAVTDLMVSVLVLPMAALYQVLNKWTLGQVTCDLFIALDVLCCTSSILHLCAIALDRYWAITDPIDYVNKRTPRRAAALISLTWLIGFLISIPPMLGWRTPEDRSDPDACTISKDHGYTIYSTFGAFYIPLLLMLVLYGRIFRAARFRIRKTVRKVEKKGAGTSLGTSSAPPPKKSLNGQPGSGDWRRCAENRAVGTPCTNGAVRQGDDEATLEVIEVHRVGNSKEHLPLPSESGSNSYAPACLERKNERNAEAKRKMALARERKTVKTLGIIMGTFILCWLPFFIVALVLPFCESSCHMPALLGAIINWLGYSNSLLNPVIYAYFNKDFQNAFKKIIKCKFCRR

[2] = target: T2, 5-hydroxytryptamine receptor 1B (Rattus norvegicus, UniProt P28564); assay: The compound was tested for the binding affinity against 5-hydroxytryptamine 1B receptor using [3H]5-HT as radioligand
[3] = target: T3, 5-hydroxytryptamine receptor 2A (Rattus norvegicus, UniProt P14842); assay: The compound was tested for the binding affinity against 5-hydroxytryptamine 2A receptor using [3H]ketanserin as radioligand
[4] = target: T4, 5-hydroxytryptamine receptor 2C (Rattus norvegicus, UniProt P08909); assay: The compound was tested for the binding affinity against 5-hydroxytryptamine 2C receptor using [3H]mesulergine as radioligand
T4 sequence (P08909 whole entry): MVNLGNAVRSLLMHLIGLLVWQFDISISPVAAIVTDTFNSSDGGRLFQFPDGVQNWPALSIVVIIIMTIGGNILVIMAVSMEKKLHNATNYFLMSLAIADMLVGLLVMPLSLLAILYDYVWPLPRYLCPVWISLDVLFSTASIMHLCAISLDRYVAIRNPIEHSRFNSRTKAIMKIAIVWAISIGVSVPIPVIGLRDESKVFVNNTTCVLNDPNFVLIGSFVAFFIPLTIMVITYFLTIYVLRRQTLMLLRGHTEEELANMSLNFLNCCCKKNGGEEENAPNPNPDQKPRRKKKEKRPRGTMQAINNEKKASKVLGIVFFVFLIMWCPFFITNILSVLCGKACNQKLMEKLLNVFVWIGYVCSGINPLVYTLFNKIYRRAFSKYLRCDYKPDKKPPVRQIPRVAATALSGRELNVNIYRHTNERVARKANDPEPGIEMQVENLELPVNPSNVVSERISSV

[5] = target: T5, Serotonin 3 (5-HT3) receptor (Rattus norvegicus, UniProt P35563+Q9JJ16); assay: Binding affinity against 5-hydroxytryptamine 3 (5-HT3) receptor from rat cortical homogenate using [3H]zacopride as radioligand
T5 sequence (P35563 whole entry): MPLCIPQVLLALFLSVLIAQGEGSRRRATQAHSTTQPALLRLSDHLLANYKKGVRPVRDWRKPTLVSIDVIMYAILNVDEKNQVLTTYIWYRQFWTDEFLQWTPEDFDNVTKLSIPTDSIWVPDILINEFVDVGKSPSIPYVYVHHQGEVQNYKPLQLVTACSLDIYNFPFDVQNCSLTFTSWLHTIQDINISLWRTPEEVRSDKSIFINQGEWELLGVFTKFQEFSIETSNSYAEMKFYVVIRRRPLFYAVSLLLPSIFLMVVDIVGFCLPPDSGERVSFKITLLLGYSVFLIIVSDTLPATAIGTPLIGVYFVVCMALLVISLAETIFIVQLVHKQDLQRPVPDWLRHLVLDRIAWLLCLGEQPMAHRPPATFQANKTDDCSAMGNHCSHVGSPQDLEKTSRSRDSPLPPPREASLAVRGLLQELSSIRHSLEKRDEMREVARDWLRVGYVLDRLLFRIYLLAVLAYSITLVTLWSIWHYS
T5 sequence (Q9JJ16 whole entry): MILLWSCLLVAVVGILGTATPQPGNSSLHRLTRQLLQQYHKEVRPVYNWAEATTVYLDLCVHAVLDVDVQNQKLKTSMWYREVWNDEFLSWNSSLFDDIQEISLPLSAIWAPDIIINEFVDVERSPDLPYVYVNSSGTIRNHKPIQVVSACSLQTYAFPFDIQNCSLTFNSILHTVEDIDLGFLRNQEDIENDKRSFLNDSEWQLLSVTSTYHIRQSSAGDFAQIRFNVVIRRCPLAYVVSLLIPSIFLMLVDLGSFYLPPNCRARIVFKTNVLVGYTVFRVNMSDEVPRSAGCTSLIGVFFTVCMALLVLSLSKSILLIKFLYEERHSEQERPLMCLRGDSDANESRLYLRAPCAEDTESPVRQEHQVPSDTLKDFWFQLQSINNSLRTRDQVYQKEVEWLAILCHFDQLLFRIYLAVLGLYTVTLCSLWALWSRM
Summary of the method: (§1)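 Male rat cortices, stored at -80 °C, were homogenized in ice-cold 25 mM Tris HCl pH 7.4 and spun at 50000g. Membranes were preincubated 10 min at 37 °C, washed, and resuspended with 10 µM pargyline (10 mg tissue/sample). They were incubated with 0.4 nM (final) [3H]zacopride for 30 min at 25 °C, filtered through PEI-treated GF/B and counted. IC50 came from dose-inhibition curves, mean ± SEM of three determinations.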

[6] = target: T5, Serotonin 3 (5-HT3) receptor; assay: The compound was tested for the binding affinity against 5-hydroxytryptamine 3 receptor using [3H]zacopride as radioligand; type: protein-complex assay
[7] = target: T6, 5-hydroxytryptamine receptor 4 (Cavia porcellus, UniProt O70528); assay: The compound was tested for the binding affinity against 5-hydroxytryptamine 4 receptor using [3H]GR-113808 as radioligand
Summary of the method: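 Male guinea pig striatal membranes, washed and preincubated at 37 °C, were incubated with 0.1 nM (final) [3H]GR113808 for 30 min at 37 °C.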

[8] = The compound was tested for brain to plasma partition in rat; type: ADME, organism-based; settings: brain and plasma, read-out: AUC ratio
Summary of the method: (§2)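 Male CD-COBS rats (175-200 g) received hydrochloride salts in saline i.v. at 5 mg/kg and were killed 60, 120 and 180 min after dosing. Plasma and brain levels were measured by HPLC-UV (254 nm) after liquid-liquid or solid-phase extraction with an internal standard. The ratio is brain-to-plasma AUC_t, 2-3 rats per point.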

[9] = target: Serotonin 3 (5-HT3) receptor; assay: Effective concentration against 5-Hydroxytryptamine 3 receptor by measuring [14C]guanidinium uptake on NG108-15 cells.; type: functional, cell-based
NG108-15 [10] = assay: The compound was tested for efficacy against 5-Hydroxytryptamine 3 receptor by measuring [14C]guanidinium uptake on NG108-15 cells; PA=Partial agonist; type: functional, cell-based; settings: filed as partial agonist
Summary of the method: (§3)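 NG108-15 cells, grown 2 days, were washed in HEPES saline pH 7.4. They were exposed 10 min at 37 °C to buffer (135 mM NaCl, 10 mM guanidinium) with […] [14C]guanidinium, 1 mM 5-HT, […] and/or 8 drug concentrations. Cells were washed in ice-cold choline buffer, dissolved in NaOH and counted by scintillation. Assays run in triplicate.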

[11] = target: T2, 5-hydroxytryptamine receptor 1B; assay: The compound was tested for the binding affinity against 5-hydroxytryptamine 1B receptor using [3H]5-HT as radioligand.
[12] = target: T3, 5-hydroxytryptamine receptor 2A; assay: The compound was tested for the binding affinity against 5-hydroxytryptamine 2A receptor using [3H]ketanserin as radioligand.
[13] = target: T4, 5-hydroxytryptamine receptor 2C; assay: The compound was tested for the binding affinity against 5-hydroxytryptamine 2C receptor using [3H]Mesulergine as radioligand.
[14] = target: T5, Serotonin 3 (5-HT3) receptor; assay: The compound was tested for the binding affinity against 5-hydroxytryptamine 3 receptor using [3H]zacopride as radioligand.; type: protein-complex assay
[15] = target: T6, 5-hydroxytryptamine receptor 4; assay: The compound was tested for the binding affinity against 5-hydroxytryptamine 4 receptor using [3H]GR-113808 as radioligand.
NG108-15 [16] = assay: The compound was tested for efficacy against 5-Hydroxytryptamine 3 receptor by measuring [14C]guanidinium uptake on NG108-15 cells.; PA=Partial agonist; type: functional, cell-based; settings: filed as partial agonist; summary of the method: as §3
[17] = target: T5, Serotonin 3 (5-HT3) receptor; assay: The compound was tested for binding affinity against 5-hydroxytryptamine 3 receptor from NG108-15 cells (using [3H]zacopride as radioligand); type: cell-based
Summary of the method: (§4)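 NG108-15 cells were grown in DMEM with 10% inactivated FCS plus HAT at 37 °C, 10% CO2, harvested by shaking and pelleted. About 420 000 cells/sample in 50 mM Tris HCl pH 7.5 with 25 mM NaCl were incubated with 0.4 nM (final) [3H]zacopride for 60 min at 25 °C, then filtered and counted. IC50 is mean ± SEM of three determinations.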

NG108-15 [18] = assay: The compound was tested for efficacy against 5-Hydroxytryptamine 3 receptor by measuring [14C]guanidinium uptake on NG108-15 cells; A= agonist; type: functional, cell-based; settings: filed as agonist; summary of the method: as §3
[19] = target: T5, Serotonin 3 (5-HT3) receptor; assay: The compound was tested for binding affinity against 5-hydroxytryptamine 3 receptor from NG108-15 cells using [3H]zacopride as radioligand; type: cell-based; summary of the method: as §4
[20] = The compound was tested for brain to plasma partition in rat.; type: ADME, organism-based; settings: brain and plasma, read-out: AUC ratio; summary of the method: as §2
NG108-15 [21] = assay: The compound was tested for efficacy against 5-Hydroxytryptamine 3 receptor by measuring [14C]guanidinium uptake on NG108-15 cells.; A = Agonist; type: functional, cell-based; settings: filed as agonist; summary of the method: as §3
[22] = target: T5, Serotonin 3 (5-HT3) receptor; assay: The compound was tested for binding affinity against 5-hydroxytryptamine 3 receptor from rat cortical homogenate using [3H]zacopride as radioligand; not active; summary of the method: as §1

T6 sequence (O70528 whole entry): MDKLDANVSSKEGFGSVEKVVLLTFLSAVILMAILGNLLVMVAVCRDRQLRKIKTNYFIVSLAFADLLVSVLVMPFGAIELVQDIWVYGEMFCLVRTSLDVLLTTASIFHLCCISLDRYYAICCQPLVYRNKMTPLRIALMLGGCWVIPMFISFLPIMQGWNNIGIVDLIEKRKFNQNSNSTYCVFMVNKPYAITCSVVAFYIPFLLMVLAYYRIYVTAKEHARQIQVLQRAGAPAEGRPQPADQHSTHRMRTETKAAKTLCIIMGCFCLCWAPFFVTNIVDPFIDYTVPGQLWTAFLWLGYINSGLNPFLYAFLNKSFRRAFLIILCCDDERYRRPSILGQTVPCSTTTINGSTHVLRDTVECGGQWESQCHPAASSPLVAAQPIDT
T3 sequence (P14842 whole entry): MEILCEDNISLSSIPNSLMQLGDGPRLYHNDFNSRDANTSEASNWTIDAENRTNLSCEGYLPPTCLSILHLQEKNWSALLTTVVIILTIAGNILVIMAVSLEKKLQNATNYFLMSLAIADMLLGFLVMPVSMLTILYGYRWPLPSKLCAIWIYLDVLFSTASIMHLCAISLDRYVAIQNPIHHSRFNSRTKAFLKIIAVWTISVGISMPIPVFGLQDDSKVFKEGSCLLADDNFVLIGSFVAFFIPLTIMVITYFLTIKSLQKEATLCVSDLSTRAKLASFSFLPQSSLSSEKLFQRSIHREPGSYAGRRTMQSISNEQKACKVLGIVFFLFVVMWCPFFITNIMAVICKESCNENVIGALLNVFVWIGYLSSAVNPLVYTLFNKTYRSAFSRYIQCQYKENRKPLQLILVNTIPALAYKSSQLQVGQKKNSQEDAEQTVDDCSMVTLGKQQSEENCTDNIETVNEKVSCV
T2 sequence (P28564 whole entry): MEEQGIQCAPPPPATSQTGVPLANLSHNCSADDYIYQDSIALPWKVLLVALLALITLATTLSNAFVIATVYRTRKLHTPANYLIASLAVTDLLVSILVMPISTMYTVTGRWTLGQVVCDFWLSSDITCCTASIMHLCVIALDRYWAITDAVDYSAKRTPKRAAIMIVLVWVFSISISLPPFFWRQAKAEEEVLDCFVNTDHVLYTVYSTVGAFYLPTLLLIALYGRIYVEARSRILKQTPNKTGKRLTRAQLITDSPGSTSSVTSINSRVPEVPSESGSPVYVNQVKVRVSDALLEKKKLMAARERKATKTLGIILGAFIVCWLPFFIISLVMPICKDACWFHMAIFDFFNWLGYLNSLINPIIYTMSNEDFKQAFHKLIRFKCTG

| SMILES | Ki [1] | IC50 [5] | Ki [6] | Kp [8] | EC50 [9] | Efficacy (NG108-15 [10]) | Ki [11] | Ki [12] | Ki [13] | Ki [14] | Ki [15] | IC50 [19] | also measured |
| --- | --- | --- | --- | --- | --- | --- | --- | --- | --- | --- | --- | --- | --- |
| c1ccc(CN2CCN(c3nc4ncccc4n4cccc34)CC2)cc1 | > 10000 nM | 2.2 nM | 2 nM | 2.1 | 4.2 nM | Partial agonist | – | – | – | – | – | – | Ki [2]: > 10000 nM; Ki [3]: 794 nM; Ki [4]: > 10000 nM; Ki [7]: > 10000 nM |
| Cc1cccc2nc(N3CCNCC3)c3cccn3c12 | > 10000 nM | 1.13 nM | – | – | 9.5 nM | – | 251 nM | 1000 nM | 1000 nM | 1 nM | > 10000 nM | – | Efficacy (NG108-15 [16]): Partial agonist |
| CN1CCN(c2nc3ncccc3n3cccc23)CC1 | 25.1 nM | – | 2.51 nM | 4.9 | 1.7 nM | Partial agonist | – | – | – | – | – | – | Ki [2]: 25.1 nM; Ki [3]: > 10000 nM; Ki [4]: 794 nM; IC50 [17]: 9.3 nM; Ki [7]: > 10000 nM |
| Cc1ccc2c(c1)nc(N1CCN(C)CC1)c1cccn12 | – | 18 nM | – | – | 14 nM | – | – | – | – | – | – | – | Efficacy (NG108-15 [18]): Agonist |
| c1ccc2nc(N3CCNCC3)ccc2c1 [QUIPAZINE] | – | 3.8 nM | – | – | – | Partial agonist | – | 794 nM | 316 nM | 6.31 nM | – | – | – |
| Cc1cccc2nc(N3CCN(C)CC3)c3cccn3c12 | – | 0.79 nM | – | – | 3.8 nM | – | 398 nM | 501 nM | > 10000 nM | 0.794 nM | > 10000 nM | 0.26 nM | Kp [20]: 9.5; Efficacy (NG108-15 [21]): Agonist |
| CN1CCN(c2nc3cccnc3n3cccc23)CC1 | – | 1 nM | – | – | – | – | – | – | – | – | – | 5.4 nM | – |
| c1ccc(N2CCN(c3nc4ncccc4n4cccc34)CC2)cc1 | – | – | – | – | – | – | – | – | – | – | – | – | IC50 [22]: Not Active |
| c1csc(CN2CCN(c3nc4cccnc4n4cccc34)CC2)c1 | > 10000 nM | 3.6 nM | – | – | – | – | 3980 nM | 1580 nM | > 10000 nM | 3.16 nM | > 10000 nM | 6.4 nM | – |
| OCCN1CCN(c2nc3cccc(F)c3n3cccc23)CC1 | 501 nM | 8.2 nM | 7.94 nM | 20.3 | 54 nM | Partial agonist | 1580 nM | 501 nM | 2000 nM | – | > 10000 nM | – | – |
